Data set [1] can be described thus: Permeability of the compound at pH 4.0 by PAMPA. Format: ADME. The method, boiled down:
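PAMPA: compound diluted in system buffer at pH 7.4 or 4 as donor; membrane coated with GIT lipid; acceptor buffer; stirred 30 min with 40 μm aqueous boundary layer. UV spectra (250–500 nm) of reference, donor and acceptor; permeability coefficient from spectral AUCs; triplicate.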
In general terms: In PAMPA a lipid-coated filter parts donor from acceptor wells.

A further data set has as its system Liver microsomes. Nature of the data set: Intrinsic clearance in human liver microsomes after 0.5 to 4 hrs by UPLC-MS analysis. The class given is ADME, Microsome. The method, boiled down:
(§1)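 Pooled liver microsomes (female CD-1 mouse or mixed-gender human) at 0.5 mg/mL in 0.1 M potassium phosphate pH 7.4 with EDTA, with NADPH-regenerating solutions A+B; 37 °C with shaking; quenched at 0, 0.5, 1, 2, 4 h with cold methanol containing 10 μM warfarin internal standard. UPLC-MS (SIR); k from log peak-area-ratio slope, t1/2 = 0.693/k, CLint normalised to microsomal protein; triplicate.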

Data set [2] is described as follows: Permeability of the compound at pH 7.4 by PAMPA. The class given is ADME.
The subject of another data set is Liver. Nature of the data set: Intrinsic clearance in CD1 mouse liver microsomes after 0.5 to 4 hrs by UPLC-MS analysis. The class given is ADME, Microsome. The essentials:
as §1
In general terms: Liver microsomes are a subcellular fraction often used to study metabolism.

The nature of data set [3]: AUC in CD1 mouse at 200 mg/kg, po administered as single dose. The class given is ADME, organism-based. Also noted: dose 200 mg/kg, route oral. To be noted: plasma. The method, boiled down:
(§2)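 Female CD1 mice given one oral gavage dose (30, 50 or 200 mg/kg), n=3 per test article. Blood drawn from three mice at 15, 30, 60 min and 2, 4, 6, 8, 10, 24 h after dosing. Plasma concentration measured by LCMS over 24 h.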

Data set [4] in a line: Cmax in CD1 mouse at 200 mg/kg, po administered as single dose. The class given is ADME, organism-based. To be noted: in vivo. More on the design: dose 200 mg/kg, route oral. The essentials: as §2
Data set [5] can be described thus: Cmax in CD1 mouse at 30 mg/kg, po administered as single dose. To be noted: in vivo. The class given is ADME, organism-based. More on the design: dose 30 mg/kg, route oral. The essentials:
as §2

Data set [6] can be described thus: AUC in CD1 mouse at 30 mg/kg, po administered as single dose. The class given is ADME, organism-based. Also noted: dose 30 mg/kg, route oral. To be noted: plasma. The essentials:
as §2

The nature of data set [7]: AUC (infinity) in CD1 mouse at 50 mg/kg, po administered as single dose. The class given is ADME, organism-based. More on the design: time infinity, dose 50 mg/kg, route oral. To be noted: plasma. The method, boiled down: as §2
A short description of data set [8]: Cmax in CD1 mouse at 50 mg/kg, po administered as single dose. Format: ADME, organism-based. Also noted: dose 50 mg/kg, route oral. To be noted: in vivo. The method, boiled down: as §2

Take `COc1cc2[nH]c(-c3cccc(Oc4ccccc4)c3)c(C(=O)OCCCN3CCOCC3)c(=O)c2cc1F`: the permeability in data set [1] came to 30 ×10⁻⁶ cm/s; in data set [2], 880 ×10⁻⁶ cm/s. The entries for the “Intrinsic clearance (CLint)” value in the data set on Liver microsomes and with Liver were 11 µL/min/mg and 24 µL/min/mg, respectively.
What is called AUC(0-inf) is the area under the concentration-time curve extrapolated to infinity. A lower AUC(0-inf) goes with low exposure. For orientation: Cmax means the peak of the concentration-time curve. Take `CCOC(=O)c1c(-c2cccc(OC)c2)[nH]c2cc(OC)ccc2c1=O`: the AUC(0-inf) in [3] was 7.8 µM·h; in data set [6], 8 µM·h. Besides, the Cmax in [4] came to 5800 nM; in data set [5], 8000 nM. In addition, the entries for the “Intrinsic clearance (CLint)” value in the data set with Liver microsomes and in the data set on Liver were 5.7 µL/min/mg and 7.9 µL/min/mg, respectively.
With `CCOC(=O)c1c(-c2cccc(OCC)c2)[nH]c2cc(OC)ccc2c1=O`, the AUC(0-inf) in data set [3] came out at 10 µM·h; in data set [6], 5.1 µM·h. For the same compound, the Cmax in data set [4] was 2400 nM; in data set [5], 1900 nM. In addition, the “Intrinsic clearance (CLint)” value was 5.7 µL/min/mg in the data set with Liver microsomes and 12 µL/min/mg in the data set with Liver. The compound also registered a permeability in data set [2] of 260 ×10⁻⁶ cm/s.
In the case of `CCOC(=O)c1c(-c2cc(F)cc(OC)c2)[nH]c2cc(OC)c(F)cc2c1=O`, the figures for the AUC(0-inf) in [3] and in [7] were 19 µM·h and 9.3 µM·h, respectively. The results for the Cmax in [4] and in data set [8] were 1600 nM and 710 nM, respectively. For the same compound, the “Intrinsic clearance (CLint)” value with Liver microsomes turned out to be 56 µL/min/mg; in the data set with Liver, 6.7 µL/min/mg. Further, the permeability in data set [2] worked out at 230 ×10⁻⁶ cm/s.
On to `COc1cc2[nH]c(-c3cccc(Oc4ccccc4)c3)c(C(=O)OCCO)c(=O)c2cc1F`, for which the “Intrinsic clearance (CLint)” value in the data set with Liver microsomes was 4.8 µL/min/mg; with Liver, 11 µL/min/mg. In data set [2], this compound displayed a permeability of 620 ×10⁻⁶ cm/s.
For the compound `CCOC(=O)c1c(-c2cccc(Br)c2)[nH]c2cc(OC)c(F)cc2c1=O`, the AUC(0-inf) in data set [3] came to 160 µM·h; in data set [7] it was 71 µM·h. Moreover, the Cmax in data set [4] was 39000 nM; in data set [8], 31000 nM. For the same compound, the “Intrinsic clearance (CLint)” value in the data set on Liver microsomes was 1.2 µL/min/mg; with Liver, 2.7 µL/min/mg. In [2], this compound returned a permeability of 670 ×10⁻⁶ cm/s.
`CCOC(=O)c1c(-c2cccc(Oc3ccccc3)c2)[nH]c2cc(OC)ccc2c1=O`: the AUC(0-inf) in [3] was 1 µM·h; in data set [6] it was 0.15 µM·h. The Cmax in data set [4] was found to be 400 nM; in data set [5], 60 nM. Also, the permeability in data set [2] turned out to be 750 ×10⁻⁶ cm/s. Moreover, the “Intrinsic clearance (CLint)” value in the data set on Liver came to 35 µL/min/mg.
`CCCOc1cccc(-c2[nH]c3cc(OC)ccc3c(=O)c2C(=O)OCC)c1`: the results for the AUC(0-inf) in [3] and in data set [6] were 7.7 µM·h and 1.6 µM·h, respectively. The Cmax in [4] amounted to 1800 nM; in [5] it was 300 nM. Also, the “Intrinsic clearance (CLint)” value amounted to 12 µL/min/mg in the data set with Liver microsomes and 39 µL/min/mg in the data set on Liver. The compound further gave a permeability in [2] of 340 ×10⁻⁶ cm/s.
As to `CCOC(=O)c1c(-c2cccc(Cl)c2)[nH]c2cc(OC)ccc2c1=O`, the entries for the “Intrinsic clearance (CLint)” value in the data set with Liver microsomes and in the data set on Liver were 3.4 µL/min/mg and 16 µL/min/mg, respectively.
In data set [2], `CCOC(=O)c1c(-c2cccc(Oc3ccccc3)c2)[nH]c2cc(OC)c(F)cc2c1=O` gave a permeability of 560 ×10⁻⁶ cm/s. In addition, the “Intrinsic clearance (CLint)” value with Liver was found to be 16 µL/min/mg.
As for `CCOC(=O)c1c(-c2cccc(Cl)c2)[nH]c2cc(OC)c(F)cc2c1=O`, the AUC(0-inf) in data set [3] was 280 µM·h; in [7], 130 µM·h. For the same compound, the figures for the Cmax in data set [4] and in data set [8] were 66000 nM and 38000 nM, respectively. Moreover, the “Intrinsic clearance (CLint)” value in the data set on Liver microsomes is 0.5 µL/min/mg; with Liver, 4 µL/min/mg. Also, the permeability in data set [2] came out at 410 ×10⁻⁶ cm/s.
With `CCOC(=O)c1c(-c2cccc(-c3ccccc3)c2)[nH]c2cc(OC)ccc2c1=O`, the results for the AUC(0-inf) in [3] and in data set [6] were 4.3 µM·h and 1.7 µM·h, respectively. In addition, the Cmax in data set [4] stood at 430 nM; in [5], 230 nM. Also, the “Intrinsic clearance (CLint)” value in the data set on Liver microsomes worked out at 5 µL/min/mg; with Liver, 5.7 µL/min/mg. The same compound gave a permeability in data set [2] of 2900 ×10⁻⁶ cm/s.
Take `CCOC(=O)c1c(-c2ccc3c(c2)OCO3)[nH]c2cc(OC)ccc2c1=O`: the AUC(0-inf) was determined as 65 µM·h in [3] and 6.1 µM·h in data set [6]. Further, the Cmax was 5000 nM in data set [4] and 1500 nM in data set [5]. Moreover, the “Intrinsic clearance (CLint)” value in the data set with Liver microsomes and in the data set with Liver was 12 µL/min/mg throughout.

Values taken from ChEMBL document CHEMBL2169740 (J Med Chem, 2012).
